Laboratory results as given in the EternaBench riboswitch data.

System: MS2 coat protein
Assay: apparent Kd, MS2 coat protein; higher = weaker binding; RNA-MaP array; theophylline 2 mM where present
Method in brief: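 The titrant was SNAP-549-labelled MS2 coat protein, run from 0.7 or 1.5 nM in doubling steps to 3 µM. It was applied to designs transcribed by stalled E. coli RNA polymerase on Illumina sequencing-chip clusters, without ligand first and then with constant ligand, in 100 mM Tris-HCl pH 7.5, 80 mM KCl, 4 mM MgCl2, BSA, DTT, yeast tRNA and Tween-20. The apparent Kd is the median of filtered per-cluster binding-curve fits, with green signal normalised to red-channel RNA signal and control-cluster median Fmax.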

[1] = designed as: OFF switch for theophylline, no ligand
[2] = ligand present: theophylline, designed as: OFF switch for theophylline
[3] = designed as: ON switch for theophylline, no ligand
[4] = ligand present: theophylline, designed as: ON switch for theophylline

ACGUCACGUUUACUCGUGGUUUCGAUCGAUACCAGUAGCGAGAGUUACCCUUGGCAGCGACAUGAGGAUCACCCAUGUGCGAAGA
apparent Kd [1]: 11.8 nM | apparent Kd [2]: 15.9 nM

AUAUGAUCAUAUGAUACCAGAAAUGGUAUUCCUUUCUUUCUUACAUGAGGAUCACCCAUGUUCCCUUGGCAGCAUAUGAUCAUAU
apparent Kd [1]: 174 nM | apparent Kd [2]: 193 nM

AAAAUAAAUAAAACGGGUAACAUGAAGGAUACCAGCCAGGAAACUGGCCCUUGGCAGCCUCUACAUGAGGAUCACCCAUGUCCCG
apparent Kd [3]: 445 nM | apparent Kd [4]: 35.7 nM

AAGGUGAUCCGUGAUACCAGCUCAACAUGAGGAUCACCCAUGUAAGCCUGGAAACAGGCGAGCCCUUGGCAGCACGGUAAUAAUA
apparent Kd [3]: 11.9 nM | apparent Kd [4]: 13.8 nM

AAUAACAUGAGGAUCACCCAUGUAAAAGAUACCAGAUGCAUGAUGAUCCCUUGGCAGCUUAAACGCGAUUGGAAACAAUCGCGAA
apparent Kd [3]: 27.6 nM | apparent Kd [4]: 148 nM

ACGAACGAUAGUGAUACCAGACGAACAUGAGGAUCACCCAUGUUAUACACAUGGUUUAUUGUCCCUUGGCAGCACUUUAAGUUCG
apparent Kd [1]: 147 nM | apparent Kd [2]: 89.6 nM

AAACAUUGCUCAGAUACCAGACAUGAGGAUCACCCAUGUACCGAGGUACCCGAAAGGAAUGUCCCUUGGCAGCUGAGCAAUGAAA
apparent Kd [1]: 12 nM | apparent Kd [2]: 129 nM

AUCGCACCUGGUGAUACCAGCGUUUGCUCGUGACAUGAGGAUCACCCAUGUGGCCAGUGAUGCCCUUGGCAGCAUGGUCGGUGCA
apparent Kd [3]: 230 nM | apparent Kd [4]: 177 nM

AUAUUAGACCUGGAUACCAGCGACAUGAGGAUCACCCAUGUAUGUGCAUCAGCCAUGAUAUGCCCUUGGCAGCCACCGAGGUCGU
apparent Kd [1]: 13.6 nM | apparent Kd [2]: 37.2 nM

AUCGUACCUGAUGAUACCAGCAAUUGCUCGUGACAUGAGGAUCACCCAUGUGACCAGUGAUGCCCUUGGCAGCAUGGUCGGUGCA
apparent Kd [3]: 97.1 nM | apparent Kd [4]: 13.3 nM

AACAGGGCUUCCACGAAGCCCUAAGGUGAUACCAGCACAUGUAAGUGCCCUUGGCAGCACGGUACAUGAGGAUCACCCAUGUAGA
apparent Kd [3]: 50.3 nM | apparent Kd [4]: 366 nM

AAUCUGUCGGGUGAUACCAGCCUCGGCACAUCUCGUGCCGAACAUGAGGAUCACCCAUGUGGCCCUUGGCAGCACAUGACAAAUC
apparent Kd [3]: 381 nM | apparent Kd [4]: 85.3 nM

CAUGAAGUAACUGAUACCAGUGUACACAUGAGGAUCACCCAUGUGUUGGGUUUUGUUGUACACCCUUGGCAGCAGAAUCUUUAUG
apparent Kd [1]: 56.6 nM | apparent Kd [2]: 100 nM

ACUUUGUCGGGUGAUACCAGCCUCGGCAAAUCUCGUGCCGAACAUGAGGAUCACCCAUGUGGCCCUUGGCAGCACAUGACAACUC
apparent Kd [3]: 442 nM | apparent Kd [4]: 70 nM

UGGAAAGCACAUGAGGAUCACCCAUGUGAUACCAGCUGAAACUAAGGCCCUUGGCAGCACAUGGUACCAACCCUUUGGUAGUCCA
apparent Kd [1]: 11.9 nM | apparent Kd [2]: 50.5 nM

UUAAGAGGAUAUCAAAUUUGAUUUUGUGAUACCAGAAUAAUUUUAUUCCCUUGGCAGCAUGACAUGAGGAUCACCCAUGUGUCUU
apparent Kd [3]: 37 nM | apparent Kd [4]: 30 nM

UUCUGGUCCCGUGAUACCAGAGACAUGAGGAUCACCCAUGUACAUGAGGAUCACCCAUGUUUCCCUUGGCAGCACUGUAGGGAGC
apparent Kd [1]: 196 nM | apparent Kd [2]: 1220 nM

ACAUGAGGAUCACCCAUGUCUGCCACUGAUACCAGCGGAUGCCAACGCCCUUGGCAGCAGAACAUGAGGAUCACCCAUGUAGGCA
apparent Kd [3]: 319 nM | apparent Kd [4]: 209 nM

AUCGUACCUAGUGAUACCAGCAAGUGAUCAUAACAUGAGGAUCACCCAUGUAAUCAGUGAUGCCCUUGGCAGCAUAAUCGUUACA
apparent Kd [3]: 193 nM | apparent Kd [4]: 155 nM

AGCGCUAUGCAUGAUACCAGCUACAUGAGGAUCACCCAUGUGCGUCAGAAAUGACUGUGUAGCCCUUGGCAGCAUAAAGCAUGUA
apparent Kd [1]: 19.1 nM | apparent Kd [2]: 46.3 nM

UAUAAAAUAACAGAUACCAGCGUGUUAUAAAACAUGAGGAUCACCCAUGUAGUGAUCAAGCGCCCUUGGCAGCUGGUAUUUUAUG
apparent Kd [3]: 79.3 nM | apparent Kd [4]: 133 nM

UAAAACAUGAGGAUCACCCAUGUAAAUGAUACCAGAGUGAUGAUCCUCCCUUGGCAGCAUAACGCUGAUUGGAAACAAUCAGCGA
apparent Kd [3]: 130 nM | apparent Kd [4]: 243 nM

UGACAUUGCUGCGAUACCAGACAUGAGGAUCACCCAUGUACCAAGGUAAGAAAAUAACAUGUCCCUUGGCAGCGCAGCAAUGUCU
apparent Kd [1]: 14.9 nM | apparent Kd [2]: 284 nM

UCGUGUAUAACGGAUACCAGUGAGAAGGAUACAUGAGGAUCACCCAUGUGAGUUGAUCCACACCCUUGGCAGCUGUAUAUAUCUA
apparent Kd [3]: 194 nM | apparent Kd [4]: 1100 nM

AGCAUUGUAACAGAUACCAGACUUUUAAUGCCUCUAAUAACAUGAGGAUCACCCAUGUAUGUCCCUUGGCAGCUGUUAUGAUGCA
apparent Kd [1]: 115 nM | apparent Kd [2]: 220 nM
